The values that follow come from ChEMBL document CHEMBL4219174, “Synthesis and evaluation of 2,9-disubstituted 8-phenylthio/phenylsulfinyl-9H-purine as new EGFR inhibitors” (Bioorg Med Chem, 2018).

Activity calls are given as the source filed them. The calls are words filed in the database; no cut-off is given here. A value given as a limit tells only on which side of the number the result lay.

Data set [1] relates to HCC827. The data set can be described thus: Antiproliferative activity against human HCC827 cells after 72 hrs by MTT assay. To be noted: HCC827, 72 h. It is filed as functional, cell-based.
The next data set has as its system NCI-H1975. Description: Antiproliferative activity against human NCI-H1975 cells after 72 hrs by MTT assay. The class given is functional, cell-based. To be noted: NCI-H1975, 72 h.
Another data set deals with A549. Description: Antiproliferative activity against human A549 cells after 72 hrs by MTT assay. To be noted: A549, 72 h. The class given is functional, cell-based.
The target of data set [2] is Epidermal growth factor receptor (Homo sapiens, UniProt P00533, C797S/L858R/T790M). The data set can be described thus: Inhibition of EGFR L858R/T790M/C797S triple mutant (unknown origin) using poly (Glu, Tyr) as substrate after 40 mins by kinase-glo plus luminescence assay.
Data set [3] is described as follows: Selectivity ratio of IC50 for human NCI-H1975 cells to IC50 for human HCC827 cells. It is filed as functional.
Data set [4] is described as follows: Selectivity ratio of IC50 for human A549 cells to IC50 for human HCC827 cells. The class given is functional.
The test system of data set [5] is HCC827. The data set can be described thus: Antiproliferative activity against human HCC827 cells at 1 uM after 72 hrs by MTT assay relative to control. The class given is functional. To be noted: for Emax at 1 µM: Homo sapiens, HCC827, 72 h. In outline: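 Human lung carcinoma HCC827 cells (EGFR Del E746-A750) were tested by MTT colorimetric assay, with gefitinib and AZD9291 as positive controls. The read-out was percent growth inhibition at a single fixed concentration.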

For data set [6], the target named is Epidermal growth factor receptor (Homo sapiens, UniProt P00533, L858R/T790M). Description: Inhibition of EGFR L858R/T790M double mutant (unknown origin) using poly (Glu, Tyr) as substrate after 40 mins by kinase-glo plus luminescence assay.
For data set [7], the target named is T1, Epidermal growth factor receptor (Homo sapiens, UniProt P00533). Description: Inhibition of EGFR auto-phosphorylation in human HCC827 cells after 8 hrs by Western blot analysis. It is filed as cell-based.
Data set [8] concerns HCC827. Description: Anti-tumor activity against human HCC827 cells xenografted in nude Balb/c mouse assessed as tumor growth inhibition at 5 mg/kg, po administered once daily for 20 days measured once in three days till day 21. It is filed as functional, organism-based. The gist of the method:
(§1)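 HCC827 (EGFR Del E746-A750) xenografts in nude mice, n = 6 per group. Oral dosing at 1 or 5 mg/kg once daily for 20 days, compared against a vehicle group. Read-outs were tumor growth curves and body weight over the treatment period, plus final tumor weight after 20 days. Significance was tested vs vehicle.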

The test system of a further data set is Mus musculus. Description: Toxicity in nude Balb/c mouse xenografted with human HCC827 cells assessed as increase in body weight at 5 mg/kg, po administered once daily for 20 days measured every day till day 21. It is filed as organism-based. To be noted: in vivo, 480 h. The gist of the method:
as §1

In data set [9] the target is T1, Epidermal growth factor receptor. Description: Inhibition of wild type EGFR (unknown origin) using poly (Glu, Tyr) as substrate after 40 mins by kinase-glo plus luminescence assay.

T1 sequence (P00533 whole entry): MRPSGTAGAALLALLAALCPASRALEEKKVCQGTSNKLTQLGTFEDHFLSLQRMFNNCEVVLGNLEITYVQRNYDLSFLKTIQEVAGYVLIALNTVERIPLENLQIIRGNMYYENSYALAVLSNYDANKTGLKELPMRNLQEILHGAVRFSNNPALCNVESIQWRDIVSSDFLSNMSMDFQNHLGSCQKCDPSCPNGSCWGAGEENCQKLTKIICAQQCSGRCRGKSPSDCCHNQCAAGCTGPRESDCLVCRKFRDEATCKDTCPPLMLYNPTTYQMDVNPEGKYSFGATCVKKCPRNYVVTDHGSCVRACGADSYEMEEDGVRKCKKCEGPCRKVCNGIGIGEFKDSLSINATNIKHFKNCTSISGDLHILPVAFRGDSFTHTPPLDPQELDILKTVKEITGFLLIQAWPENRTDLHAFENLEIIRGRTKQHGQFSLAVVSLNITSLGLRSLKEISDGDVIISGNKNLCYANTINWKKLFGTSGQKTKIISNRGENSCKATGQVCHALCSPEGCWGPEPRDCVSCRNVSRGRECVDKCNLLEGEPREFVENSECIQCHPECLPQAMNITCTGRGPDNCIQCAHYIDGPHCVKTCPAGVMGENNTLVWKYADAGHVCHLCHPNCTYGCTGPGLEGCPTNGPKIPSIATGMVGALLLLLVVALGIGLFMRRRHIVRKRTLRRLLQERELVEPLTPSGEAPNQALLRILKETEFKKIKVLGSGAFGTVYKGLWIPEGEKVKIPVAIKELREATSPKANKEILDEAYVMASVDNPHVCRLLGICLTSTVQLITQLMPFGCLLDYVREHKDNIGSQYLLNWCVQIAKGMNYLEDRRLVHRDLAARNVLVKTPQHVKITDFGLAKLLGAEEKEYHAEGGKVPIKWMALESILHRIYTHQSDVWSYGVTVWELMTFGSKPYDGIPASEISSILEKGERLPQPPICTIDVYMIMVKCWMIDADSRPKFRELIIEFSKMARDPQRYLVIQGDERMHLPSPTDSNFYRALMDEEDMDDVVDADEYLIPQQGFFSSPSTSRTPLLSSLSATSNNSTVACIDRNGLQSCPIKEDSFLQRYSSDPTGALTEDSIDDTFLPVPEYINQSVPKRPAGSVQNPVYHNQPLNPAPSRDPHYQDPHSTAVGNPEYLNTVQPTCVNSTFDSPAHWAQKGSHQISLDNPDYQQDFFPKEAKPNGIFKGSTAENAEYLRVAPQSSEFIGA
Epidermal growth factor receptor (Homo sapiens, UniProt P00533, C797S/L858R/T790M), sequence (P00533 25-1210 T790M/C797S/L858R limits assumed): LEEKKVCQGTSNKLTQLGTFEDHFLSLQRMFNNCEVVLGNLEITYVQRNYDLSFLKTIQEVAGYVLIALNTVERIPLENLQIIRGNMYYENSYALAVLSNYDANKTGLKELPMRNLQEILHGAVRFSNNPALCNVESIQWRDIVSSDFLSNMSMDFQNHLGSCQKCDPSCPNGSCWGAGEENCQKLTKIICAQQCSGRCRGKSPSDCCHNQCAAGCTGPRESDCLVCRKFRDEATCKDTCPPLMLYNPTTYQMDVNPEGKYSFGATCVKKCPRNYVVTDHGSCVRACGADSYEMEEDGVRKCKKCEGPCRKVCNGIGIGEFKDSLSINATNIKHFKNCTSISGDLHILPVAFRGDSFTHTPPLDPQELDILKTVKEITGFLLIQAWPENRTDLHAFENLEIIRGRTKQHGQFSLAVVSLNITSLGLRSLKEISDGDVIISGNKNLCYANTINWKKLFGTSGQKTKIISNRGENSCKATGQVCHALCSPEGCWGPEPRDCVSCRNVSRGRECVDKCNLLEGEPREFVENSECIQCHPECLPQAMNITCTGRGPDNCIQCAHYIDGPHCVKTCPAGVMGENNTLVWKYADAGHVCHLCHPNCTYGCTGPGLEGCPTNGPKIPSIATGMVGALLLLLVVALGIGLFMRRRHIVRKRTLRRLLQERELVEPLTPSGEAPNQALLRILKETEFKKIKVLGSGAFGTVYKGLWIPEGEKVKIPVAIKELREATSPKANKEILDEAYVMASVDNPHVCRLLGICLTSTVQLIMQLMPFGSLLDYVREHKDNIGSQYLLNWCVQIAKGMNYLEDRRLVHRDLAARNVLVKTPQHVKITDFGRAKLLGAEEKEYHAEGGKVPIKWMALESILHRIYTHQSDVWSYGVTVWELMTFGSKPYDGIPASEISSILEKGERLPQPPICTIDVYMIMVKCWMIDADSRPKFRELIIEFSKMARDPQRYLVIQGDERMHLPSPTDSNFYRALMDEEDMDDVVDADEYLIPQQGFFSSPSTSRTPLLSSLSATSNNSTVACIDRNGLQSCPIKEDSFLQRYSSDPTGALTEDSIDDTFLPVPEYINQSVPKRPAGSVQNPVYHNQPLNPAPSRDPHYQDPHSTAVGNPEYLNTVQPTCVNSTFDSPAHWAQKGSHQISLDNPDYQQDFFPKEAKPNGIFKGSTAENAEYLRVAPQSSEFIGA
Epidermal growth factor receptor (Homo sapiens, UniProt P00533, L858R/T790M), sequence (P00533 25-1210 T790M/L858R limits assumed): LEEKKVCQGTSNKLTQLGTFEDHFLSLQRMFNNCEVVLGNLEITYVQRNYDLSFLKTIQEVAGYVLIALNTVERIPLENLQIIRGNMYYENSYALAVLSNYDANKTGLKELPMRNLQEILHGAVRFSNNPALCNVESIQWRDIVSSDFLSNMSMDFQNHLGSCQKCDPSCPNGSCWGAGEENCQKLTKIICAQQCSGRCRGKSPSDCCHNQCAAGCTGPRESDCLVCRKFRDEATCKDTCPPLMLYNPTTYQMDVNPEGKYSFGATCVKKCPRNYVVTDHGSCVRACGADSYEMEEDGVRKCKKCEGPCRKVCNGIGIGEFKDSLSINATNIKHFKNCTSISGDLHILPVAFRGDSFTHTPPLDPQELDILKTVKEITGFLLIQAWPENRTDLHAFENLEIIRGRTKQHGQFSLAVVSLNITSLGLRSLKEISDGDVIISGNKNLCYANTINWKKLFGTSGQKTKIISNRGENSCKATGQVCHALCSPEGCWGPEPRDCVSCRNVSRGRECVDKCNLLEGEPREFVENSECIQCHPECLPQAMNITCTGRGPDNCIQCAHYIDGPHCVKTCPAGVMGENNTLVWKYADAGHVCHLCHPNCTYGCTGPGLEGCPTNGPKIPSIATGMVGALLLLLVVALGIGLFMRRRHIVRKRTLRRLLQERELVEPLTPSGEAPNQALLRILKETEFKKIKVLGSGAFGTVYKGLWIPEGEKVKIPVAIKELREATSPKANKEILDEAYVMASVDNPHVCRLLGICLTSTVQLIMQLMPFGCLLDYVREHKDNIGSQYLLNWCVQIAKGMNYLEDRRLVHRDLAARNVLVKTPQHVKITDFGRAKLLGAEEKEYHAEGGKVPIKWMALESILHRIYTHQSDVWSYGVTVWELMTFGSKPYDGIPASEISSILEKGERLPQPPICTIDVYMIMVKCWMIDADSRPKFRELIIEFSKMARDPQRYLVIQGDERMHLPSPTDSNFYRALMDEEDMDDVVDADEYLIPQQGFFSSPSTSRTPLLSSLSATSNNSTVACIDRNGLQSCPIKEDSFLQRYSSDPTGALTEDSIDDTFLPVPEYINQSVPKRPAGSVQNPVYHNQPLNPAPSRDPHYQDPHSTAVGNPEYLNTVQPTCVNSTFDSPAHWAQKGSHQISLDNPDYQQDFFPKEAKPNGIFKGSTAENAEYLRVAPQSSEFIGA

`CN(C)CCOc1ccc(Nc2ncc3nc([S+]([O-])c4ccc(F)cc4)n(C4CCOCC4)c3n2)cc1` (stereo not drawn) showed an IC50 in the data set on HCC827 [1] of 553 nM.

Consider `CN(C)CCOc1ccc(Nc2ncc3nc(Sc4cccc(F)c4)n(C4CCOCC4)c3n2)cc1`, for which the IC50 in the data set with NCI-H1975 is 2770 nM; in the data set on A549, 3360 nM; in [2], 805 nM; in the data set with HCC827 [1] it was 51.4 nM. The entries for the “Ratio IC50” value in data set [3] and in data set [4] were 54 and 65, respectively.

On to `CN(C)CCN(C)c1ccc(Nc2ncc3nc([S+]([O-])c4ccccc4)n(C4CCOCC4)c3n2)cc1` (stereo not drawn), for which the IC50 with HCC827 [1] was found to be 1330 nM.

Take `CN(C)CCOc1ccc(Nc2ncc3nc(Sc4ccccc4)n(C4CCOCC4)c3n2)cc1`: the IC50 in the data set with NCI-H1975 is 9610 nM; in the data set with A549, greater than 10000 nM; in data set [2], 556 nM; in the data set with HCC827 [1] it was 44.3 nM. In the data set on HCC827 [5], this compound yielded an Emax at 1 µM of 78%. In addition, the “Ratio IC50” value is given as 217 in data set [3] and greater than 226 in [4].

On to `CN1CCN(c2ccc(Nc3ncc4nc(SCc5ccccc5)n(C5CCOCC5)c4n3)cc2)CC1`, for which, in the data set on HCC827 [1], the midpoint of inhibition, the IC50, lay at 106 nM.

In the case of `CN(C)CCOc1ccc(Nc2ncc3nc([S+]([O-])c4cccc(F)c4)n(C4CCOCC4)c3n2)cc1` (stereo not drawn), in the data set with HCC827 [1], half-maximal inhibition (IC50) required 359 nM.

`CN1CCN(c2ccc(Nc3ncc4nc([S+]([O-])c5ccccc5)n([C@H]5CC[C@H](O)CC5)c4n3)cc2)CC1` (stereo partly drawn) gave an IC50 in the data set with HCC827 [1] of 268 nM.

Regarding `CN(C)CCOc1ccc(Nc2ncc3nc([S+]([O-])c4ccccc4)n(C4CCOCC4)c3n2)cc1` (stereo not drawn), the IC50 is greater than 10000 nM in the data set on NCI-H1975, greater than 10000 nM in the data set with A549 and 50.3 nM in the data set with HCC827 [1]. The “Ratio IC50” value in data set [3] and in data set [4] was greater than 198 throughout.

The compound `CN1CCC(Oc2ccc(Nc3ncc4nc(Sc5ccccc5)n(C5CCOCC5)c4n3)cc2)CC1` showed an IC50 with HCC827 [1] of 140 nM.

Take `CN1CCN(c2ccc(Nc3ncc4nc(Sc5ccccc5)n(C5CCOCC5)c4n3)cc2)CC1`: the IC50 with NCI-H1975 is 2260 nM; in the data set on A549 it was 2940 nM; in [2] it was 892 nM; with HCC827 [1] it was 42.6 nM. Moreover, the “Ratio IC50” value in [3] was 53; in data set [4], 69.

In the data set on HCC827 [1], `CC(C)n1c([S+]([O-])c2ccccc2)nc2cnc(Nc3ccc(N4CCN(C)CC4)cc3)nc21` (stereo not drawn) had an IC50 of 214 nM.

The compound `CN1CCN(c2ccc(Nc3ncc4nc([S+]([O-])Cc5ccccc5)n(C5CCOCC5)c4n3)cc2)CC1` (stereo not drawn) returned an IC50 with HCC827 [1] of 433 nM.

Compound `CN1CCC(Oc2ccc(Nc3ncc4nc([S+]([O-])c5ccccc5)n(C5CCOCC5)c4n3)cc2)CC1` (stereo not drawn) returned an IC50 in the data set with HCC827 [1] of 853 nM.

As to `CN(C)C1CCN(c2ccc(Nc3ncc4nc(Sc5ccccc5)n(C5CCOCC5)c4n3)cc2)CC1`, the IC50 in the data set with NCI-H1975 was 4990 nM; in the data set on A549, greater than 10000 nM; in data set [6], 104 nM; in data set [2], 331 nM; with HCC827 [1], 29.4 nM; in data set [9] it was 1.6 nM. The compound also registered an Emax at 1 µM with HCC827 [5] of 81%. In addition, the “Ratio IC50” value is 170 in data set [3] and greater than 340 in data set [4]. In addition, the inhibition entry in data set [7] was “Dose-dependent effect”. Besides, in the data set on HCC827 [8], the TGI result was “Active”. Moreover, in the data set on Mus musculus, the Activity entry is given as “Non-Toxic”.

`CN1CCN(c2ccc(Nc3ncc4nc(SCc5cccnc5)n(C5CCCC5)c4n3)cc2)CC1` returned an IC50 in the data set on HCC827 [1] of 517 nM.

As to `CN1CCN(c2ccc(Nc3ncc4nc(Sc5ccccc5)n(C5CCCC5)c4n3)cc2)CC1`, the IC50 amounted to 5580 nM with NCI-H1975, 237 nM with A549 and 51.2 nM in the data set with HCC827 [1]. Besides, the “Ratio IC50” value in data set [3] is recorded as 109; in [4], 5.

As to `CN1CCN(c2ccc(Nc3ncc4nc(Sc5ccccc5)n(CC5CC5)c4n3)cc2)CC1`, 660 nM corresponded to half-maximal inhibition with HCC827 [1] (IC50).

As to `CN(C)CCOc1ccc(Nc2ncc3nc(Sc4ccc(F)cc4)n(C4CCOCC4)c3n2)cc1`, the IC50 in the data set with NCI-H1975 was 6260 nM; in the data set with A549 it was 4850 nM; in [6] it was 189 nM; in data set [2], 114 nM; with HCC827 [1] it was 47.8 nM; in data set [9], 2.5 nM. In addition, the “Ratio IC50” value was found to be 131 in data set [3] and 101 in [4].

In turn, `CN1CCN(c2ccc(Nc3ncc4nc([S+]([O-])Cc5cccnc5)n(C5CCOCC5)c4n3)cc2)CC1` (stereo not drawn) yielded an IC50 in the data set on HCC827 [1] greater than 10000 nM.

Compound `CN1CCN(c2ccc(Nc3ncc4nc(SCc5cccnc5)n(C5CC5)c4n3)cc2)CC1` registered an IC50 with HCC827 [1] of 8830 nM.

In turn, `CN1CCN(c2ccc(Nc3ncc4nc(Nc5ccccc5)n(C5CCCC5)c4n3)cc2)CC1` registered an Emax at 1 µM in the data set with HCC827 [5] of 70%. Further, it took 35.9 nM to reach half-maximal inhibition with HCC827 [1] (IC50).

In the data set with HCC827 [1], `CN(C)C1CCN(c2ccc(Nc3ncc4nc([S+]([O-])c5ccccc5)n(C5CCOCC5)c4n3)cc2)CC1` (stereo not drawn) had an IC50 of 1290 nM.

For `CC(C)n1c(Sc2ccccc2)nc2cnc(Nc3ccc(N4CCN(C)CC4)cc3)nc21`, the IC50 with HCC827 [1] is 290 nM.

`CN1CCN(c2ccc(Nc3ncc4nc([S+]([O-])Cc5cccnc5)n(C5CCCC5)c4n3)cc2)CC1` (stereo not drawn) had an IC50 with HCC827 [1] of 2350 nM.

For `CN1CCN(c2ccc(Nc3ncc4nc(Sc5ccccc5)n([C@H]5CC[C@H](O)CC5)c4n3)cc2)CC1`, the IC50 with NCI-H1975 was 1320 nM; in the data set with A549, 426 nM; in [2], 529 nM; in the data set on HCC827 [1], 42.6 to 47.9 nM. The “Ratio IC50” value was determined as 31 in [3] and 10 in [4].

Compound `CN1CCN(c2ccc(Nc3ncc4nc(Sc5ccccc5)n(C5CC5)c4n3)cc2)CC1` came in with an IC50 in the data set on HCC827 [1] of 304 nM.

The compound `CN1CCN(c2ccc(Nc3ncc4nc([S+]([O-])c5ccccc5)n(C5CC5)c4n3)cc2)CC1` (stereo not drawn) had a concentration for half-maximal inhibition (IC50) in the data set on HCC827 [1] of 1630 nM.

As to `C=CC(=O)Nc1cc(Nc2nccc(-c3cn(C)c4ccccc34)n2)c(OC)cc1N(C)CCN(C)C` [OSIMERTINIB], the figures for the IC50 in the data set with NCI-H1975, in the data set with A549 and in the data set with HCC827 [1] were […], 486 nM and 25.4 to 43.1 nM, respectively. In addition, the Emax in the data set on HCC827 [5] was 73%.

Compound `CN1CCN(c2ccc(Nc3ncc4nc([S+]([O-])c5ccccc5)n(C5CCOCC5)c4n3)cc2)CC1` (stereo not drawn) showed an IC50 in the data set with HCC827 [1] of 411 nM.

For the compound `CN1CCN(c2ccc(Nc3ncc4nc(SCc5cccnc5)n(C5CCOCC5)c4n3)cc2)CC1`, the IC50 in the data set with HCC827 [1] is 500 nM.

With `CN1CCN(c2ccc(Nc3ncc4nc([S+]([O-])c5ccccc5)n(C5CCCC5)c4n3)cc2)CC1` (stereo not drawn), the IC50 in the data set with NCI-H1975 is 5110 nM; with A549, greater than 10000 nM; with HCC827 [1] it was 64.7 nM. The “Ratio IC50” value is given as 79 in data set [3] and greater than 154 in data set [4].

`CN1CCN(c2ccc(Nc3ncc4nc([S+]([O-])c5ccccc5)n(CC5CC5)c4n3)cc2)CC1` (stereo not drawn) had an IC50 in the data set with HCC827 [1] of 838 nM.

In the data set on HCC827 [1], `CN(C)CCN(C)c1ccc(Nc2ncc3nc(Sc4ccccc4)n(C4CCOCC4)c3n2)cc1` registered an IC50 of 499 nM.
